In PMC3712647 (European journal of medicinal chemistry, 2013):
Read-outs that look alike come from different tables or passages of the source.

What was measured:
full NCI 60 cell panel [1] = test: NCI 60 five-concentration screen, panel mean; type: cell-based; conditions: Homo sapiens, 48 h; for IC (TGI): read-out: TGI MG-MID; for GI50: read-out: GI50 MG-MID; for CC50: read-out: LC50 MG-MID
Breast = test: cells; type: cell-based; conditions: Homo sapiens, 48 h, read-out: TGI Breast
Melanoma = test: NCI 60 five-concentration screen, melanoma subpanel; type: cell-based; conditions: Homo sapiens, 48 h, read-out: TGI Melanoma
Nox4 in B1647 cells [2] = test: Intracellular ROS level; type: cell-based, human; conditions: 30 min treatment at 5 or 10 µM
Outline: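 Human AML B1647 cells grown in IMDM with 5% human serum (37 °C, 5% CO₂) were treated 30 min with test compound in DMSO. Cells (1 × 10⁶/mL) were washed twice in PBS and loaded with 5 µM DCFH-DA for 20 min at 37 °C. Oxidized DCF fluorescence was read in a multiwell plate reader.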

Leukemia = test: cells; type: cell-based; conditions: Homo sapiens, 48 h, read-out: TGI Leukemia
Nox4 = Nox4 expression by Western blotting in B1647 cells; type: cell-based, human; conditions: 24 h treatment; 10 µM
Outline: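 B1647 cells were treated 24 h, then lysed 15 min on ice (1% Igepal, 150 mM NaCl, 50 mM Tris–HCl, 5 mM EDTA, protease inhibitors, orthovanadate, pH 8.0). 40 µg protein/lane ran on 10% SDS-PAGE and was transferred to nitrocellulose (100 V, 90 min). Blots were blocked in 5% milk in TBS/Tween, probed overnight at 4 °C with anti-Nox4 and anti-β-tubulin, then HRP secondaries, with luminol detection.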

Nox4 in B1647 cells [3] = test: Intracellular ROS after Nox2 silencing in B1647 cells; type: cell-based, human; conditions: siRNA against Nox2, 50 nM
Renal = test: NCI 60 five-concentration screen, renal subpanel; type: cell-based; conditions: Homo sapiens, 48 h, read-out: TGI Renal
Ovarian = test: cells; type: cell-based; conditions: Homo sapiens, 48 h, read-out: TGI Ovarian
Colon = test: NCI 60 five-concentration screen, colon subpanel; type: cell-based; conditions: Homo sapiens, 48 h, read-out: TGI Colon
Prostate = test: cells; type: cell-based; conditions: Homo sapiens, 48 h, read-out: TGI Prostate
cells = test: Cell cycle effect; type: cell-based; conditions: data not presented
CNS = test: cells; type: cell-based; conditions: Homo sapiens, 48 h, read-out: TGI CNS
NSCLC = test: NCI 60 five-concentration screen, NSCLC subpanel; type: cell-based; conditions: Homo sapiens, 48 h, read-out: TGI NSCLC
full NCI 60 cell panel [4] = test: NCI 60 Cell One-Dose Screen; type: cell-based

| Structure (SMILES) | IC (TGI) (full NCI 60 cell panel [1]) | IC (TGI) (Breast) | IC (TGI) (Melanoma) | GI50 (full NCI 60 cell panel [1]) | IC (TGI) (Leukemia) | CC50 (full NCI 60 cell panel [1]) | IC (TGI) (Renal) | IC (TGI) (Colon) | IC (TGI) (CNS) | further results |
| --- | --- | --- | --- | --- | --- | --- | --- | --- | --- | --- |
| COc1ccc(OC)c2c1NC(=O)/C2=C\c1cc(OC)c(OC)c(OC)c1 [Compound 3] | 19.5 µM | 19 µM |  |  |  |  |  |  |  |  |
| COc1cc(/C=C2\C(=O)Nc3ccc(Br)cc32)cc(OC)c1OC [Compound 5] | 67.6 µM |  | 76 µM | 7.9 µM | 49 µM |  |  |  |  | ROS generation (Nox4 in B1647 cells [2]): partially inhibited; Nox4 expression (Nox4): downregulate Nox4 expression; ROS production in Nox2 silenced cells vs scrambled cells (Nox4 in B1647 cells [3]): inhibited ROS production to the same extent |
| COc1cc(/C=C2\C(=O)Nc3ccc(N(C)C)cc32)cc(OC)c1OC [Compound 6] | 32.4 µM |  |  | 2.8 µM | 9.3 µM | 89.1 µM | 49 µM |  |  | IC (TGI) (Ovarian): 32.4 µM |
| COc1cc(/C=C2/C(=O)Nc3cc(C)c(O)cc32)cc(OC)c1OC [Compound 7] | 20.9 µM |  |  | 4.3 µM | 8.7 µM | 69.2 µM |  |  |  | ROS generation (Nox4 in B1647 cells [2]): partially inhibited; Nox4 expression (Nox4): downregulate Nox4 expression; ROS production in Nox2 silenced cells vs scrambled cells (Nox4 in B1647 cells [3]): inhibited ROS production to the same extent |
| COc1cc(/C=C2\C(=O)Nc3cc(Cl)ccc32)cc(OC)c1OC [Compound 8] | 5.4 µM | 4.1 µM | 6.8 µM | 1.3 µM | 3.6 µM | 24 µM | 4.9 µM | 5.4 µM | 5 µM | IC (TGI) (Prostate): 5.4 µM; proportion of cells in G2/M (cells): increased proportion of cells in G2/M; IC (TGI) (Ovarian): 5.4 µM; IC (TGI) (NSCLC): 8.3 µM |
| COc1cc(/C=C2\C(=O)Nc3cc(OC(F)(F)F)ccc32)cc(OC)c1OC [Compound 9] | 12.3 µM | 8.7 µM |  | 2.7 µM |  |  |  |  | 7.4 µM |  |
| COc1cc(/C=C2/C(=O)N(C)c3ccc(O)cc32)cc(OC)c1OC [Compound 10] | 17.4 µM |  |  | 4.4 µM | 8.3 µM |  |  |  | 17.4 µM | IC (TGI) (Prostate): 6.3 µM |
| COc1ccc2c(c1)/C(=C\c1cc(OC)c(OC)c(OC)c1)C(=O)N2C [Compound 11] | 21.9 µM | 21.9 µM | 21.9 µM |  | 7.6 µM | 89.1 µM | 24 µM |  |  |  |
| COc1cc(/C=C2\C(=O)N(C)c3ccc(Cl)cc32)cc(OC)c1OC [Compound 12] | 21.4 µM |  | 21.4 µM | 4.5 µM |  |  | 24 µM |  |  |  |
| COc1cc(/C=C2\C(=O)N(Cc3ccc(Cl)cc3)c3ccccc32)cc(OC)c1OC [Compound 13] | 10.7 µM |  | 8.9 µM | 2.6 µM | 4.9 µM | 41.7 µM | 10.7 µM | 5.9 µM |  | IC (TGI) (Prostate): 7.6 µM |
| COc1ccc(CN2C(=O)/C(=C\c3cc(OC)c(OC)c(OC)c3)c3ccccc32)cc1 [Compound 14] | 9.3 µM |  | 4.5 µM | 2.1 µM |  | 35.5 µM | 9.1 µM | 3.6 µM |  | IC (TGI) (NSCLC): 9.3 µM |
| COc1ccc(CN2C(=O)/C(=C/c3cc(OC)c(OC)c(OC)c3)c3cc(OC)ccc32)cc1 [Compound 15] | 8.9 µM |  | 5.7 µM |  |  | 34.7 µM | 8.9 µM | 3.8 µM | 7.4 µM | IC (TGI) (Ovarian): 8.9 µM |
| COc1ccc2c(c1)C(=Nc1cc(OC)c(OC)c(OC)c1)C(=O)N2 [Compound 18] |  |  |  |  |  |  |  |  |  | cytotoxic activity in the preliminary one-dose test (full NCI 60 cell panel [4]): lack of cytotoxic activity |
| COc1cc(/N=C2\C(=O)N(Cc3ccccc3)c3ccccc32)cc(OC)c1OC [Compound 19] |  |  |  |  |  |  |  |  |  | growth inhibition in the one-dose screen (full NCI 60 cell panel [4]; RXF 393, CCRF-CEM, RPMI-8226 and HOP-92 cells, 10^−5 M, data not shown): growth inhibition; cytotoxic activity in the preliminary one-dose test (full NCI 60 cell panel [4]; single concentration 10^−5 M, 48 h incubation): lack of cytotoxic activity |
| CC[C@]1(O)C[C@H]2CN(CCc3c([nH]c4ccccc34)[C@@](C(=O)OC)(c3cc4c(cc3OC)N(C=O)[C@H]3[C@@](O)(C(=O)OC)[C@H](OC(C)=O)[C@]5(CC)C=CCN6CC[C@]43[C@@H]65)C2)C1 [Vincristine, reference compound] | 10 µM | 7.9 µM | 7.9 µM |  | 15.8 µM |  | 19.9 µM | 4 µM | 6.3 µM | IC (TGI) (Prostate): 6.3 µM; IC (TGI) (Ovarian): 19.9 µM; IC (TGI) (NSCLC): 15.8 µM |
